Assay results reported in ChEMBL document CHEMBL3616423, “Design and synthesis of novel hydroxyanthraquinone nitrogen mustard derivatives as potential anticancer agents via a bioisostere approach” (Eur J Med Chem, 2015).
pIC50: −log10 of the molar value.

Key:
HeLa [1] = assay: Cytotoxicity against human HeLa cells assessed as cell viability after 5 days by cell viability analyzer; format: functional, cell-based; conditions: 120 h
Summary of the method: (§1)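 Cells were grown in DMEM with 10% FBS, 4 mM glutamine, 1 mM sodium pyruvate, penicillin/streptomycin and amphotericin at 37 °C under 5% CO2, then seeded at 20,000 per well. They were exposed to five doses from 0.01 to 10 μM for 5 days, with DMSO vehicle as control. Viable cells were counted, and % viability was calculated as treated/vehicle. IC50 was taken from dose-response curves over three independent experiments.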

MDA-MB-231 [2] = assay: Cytotoxicity against human MDA-MB-231 cells assessed as cell viability after 5 days by cell viability analyzer; format: functional, cell-based; conditions: MDA-MB-231, 120 h; summary of the method: as §1
MCF10 = assay: Cytotoxicity against human MCF10 cells at 1 to 10 uM; format: cell-based; conditions: mcf10, 10 µM
MDA-MB-231 [3] = assay: Ratio of chlorambucil IC50 to compound IC50 for human MDA-MB-231 cells assessed as cell viability after 5 days by cell viability analyzer; format: functional
Summary of the method: (§2)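 Cells grown in DMEM with 10% FBS, 4 mM glutamine, 1 mM sodium pyruvate, penicillin/streptomycin and amphotericin at 37 °C under 5% CO2. They were seeded at 20,000 per well and exposed to test agents or chlorambucil at 5 doses (0.01–10 μM) for 5 days, with DMSO as vehicle. Viable cells were counted by analyzer and expressed as % of vehicle. IC50s for both agents came from dose-response curves over three independent experiments.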

MCF7 = assay: Ratio of chlorambucil IC50 to compound IC50 for human MCF7 cells assessed as cell viability after 5 days by cell viability analyzer; format: functional; summary of the method: as §2
HeLa [4] = assay: Ratio of chlorambucil IC50 to compound IC50 for human HeLa cells assessed as cell viability after 5 days by cell viability analyzer; format: functional; summary of the method: as §2

CC(c1cc(O)c2c(c1O)C(=O)c1ccccc1C2=O)N(CCCl)CCCl (stereo not given)
pIC50 (HeLa [1]): 6.81 | pIC50 (MDA-MB-231 [2]): 6.00

O=C1c2ccccc2C(=O)c2c(O)c(CN(CCCl)CCCl)cc(O)c21
pIC50 (HeLa [1]): 6.86 | pIC50 (MDA-MB-231 [2]): 6.68

CCC(c1cc(O)c2c(c1O)C(=O)c1ccccc1C2=O)N(CCCl)CCCl (stereo not given)
pIC50 (HeLa [1]): 6.98 | pIC50 (MDA-MB-231 [2]): 7.07

CCCC(c1cc(O)c2c(c1O)C(=O)c1ccccc1C2=O)N(CCCl)CCCl (stereo not given)
pIC50 (HeLa [1]): 6.82 | pIC50 (MDA-MB-231 [2]): 7.21

CC(C)C(c1cc(O)c2c(c1O)C(=O)c1ccccc1C2=O)N(CCCl)CCCl (stereo not given)
Activity (MCF10): Toxic | pIC50 (HeLa [1]): 6.66 | pIC50 (MDA-MB-231 [2]): 7.11

CC(C)CC(c1cc(O)c2c(c1O)C(=O)c1ccccc1C2=O)N(CCCl)CCCl (stereo not given)
pIC50 (HeLa [1]): 6.41 | pIC50 (MDA-MB-231 [2]): 7.84

O=C1c2ccccc2C(=O)c2c(O)c(C(Cc3ccccc3)N(CCCl)CCCl)cc(O)c21 (stereo not given)
pIC50 (HeLa [1]): 6.18 | pIC50 (MDA-MB-231 [2]): 7.29

O=C1c2ccccc2C(=O)c2c(O)c(C(c3ccccc3)N(CCCl)CCCl)cc(O)c21 (stereo not given)
Activity (MCF10): Toxic | pIC50 (HeLa [1]): 6.47 | pIC50 (MDA-MB-231 [2]): 6.86

O=C1c2ccccc2C(=O)c2c(O)c(C(c3ccccc3F)N(CCCl)CCCl)cc(O)c21 (stereo not given)
Activity (MCF10): Toxic | pIC50 (HeLa [1]): 6.21 | pIC50 (MDA-MB-231 [2]): 9.23 | Ratio IC50 (MDA-MB-231 [3]): 900

O=C1c2ccccc2C(=O)c2c(O)c(C(c3cccc(F)c3)N(CCCl)CCCl)cc(O)c21 (stereo not given)
Activity (MCF10): Toxic | pIC50 (HeLa [1]): 6.78 | pIC50 (MDA-MB-231 [2]): 7.22

O=C1c2ccccc2C(=O)c2c(O)c(C(c3ccc(F)cc3)N(CCCl)CCCl)cc(O)c21 (stereo not given)
Ratio IC50 (MCF7): 100 | Activity (MCF10): Toxic | pIC50 (HeLa [1]): 6.60 | pIC50 (MDA-MB-231 [2]): 7.09

O=C1c2ccccc2C(=O)c2c(O)c(C(c3ccc(Cl)cc3)N(CCCl)CCCl)cc(O)c21 (stereo not given)
pIC50 (HeLa [1]): 6.73 | pIC50 (MDA-MB-231 [2]): 7.32

O=C1c2ccccc2C(=O)c2c(O)c(C(c3ccc(Br)cc3)N(CCCl)CCCl)cc(O)c21 (stereo not given)
pIC50 (HeLa [1]): 6.58 | pIC50 (MDA-MB-231 [2]): 6.52

COc1ccccc1C(c1cc(O)c2c(c1O)C(=O)c1ccccc1C2=O)N(CCCl)CCCl (stereo not given)
Activity (MCF10): Toxic | pIC50 (HeLa [1]): 6.68 | pIC50 (MDA-MB-231 [2]): 8.67

COc1cccc(C(c2cc(O)c3c(c2O)C(=O)c2ccccc2C3=O)N(CCCl)CCCl)c1 (stereo not given)
Activity (MCF10): Toxic | pIC50 (HeLa [1]): 6.68 | pIC50 (MDA-MB-231 [2]): 7.04

COc1ccc(C(c2cc(O)c3c(c2O)C(=O)c2ccccc2C3=O)N(CCCl)CCCl)cc1 (stereo not given)
Activity (MCF10): Toxic | pIC50 (HeLa [1]): 6.34 | pIC50 (MDA-MB-231 [2]): 7.89

Cc1ccc(C(c2cc(O)c3c(c2O)C(=O)c2ccccc2C3=O)N(CCCl)CCCl)cc1 (stereo not given)
pIC50 (HeLa [1]): 7.03 | pIC50 (MDA-MB-231 [2]): 7.65 | Ratio IC50 (HeLa [4]): 10

Cc1ccc(C(c2cc(O)c3c(c2O)C(=O)c2ccccc2C3=O)N(CCCl)CCCl)cc1C (stereo not given)
Activity (MCF10): Toxic | pIC50 (HeLa [1]): 6.63 | pIC50 (MDA-MB-231 [2]): 6.41

O=C1c2cccc(O)c2C(=O)c2c1ccc(C(c1ccccc1)N(CCCl)CCCl)c2O (stereo not given)
pIC50 (HeLa [1]): 6.51 | pIC50 (MDA-MB-231 [2]): 6.50

COc1cc(C(c2ccccc2)N(CCCl)CCCl)c(O)c2c1C(=O)c1ccccc1C2=O (stereo not given)
Activity (MCF10): Toxic | pIC50 (HeLa [1]): 6.32 | pIC50 (MDA-MB-231 [2]): 6.56

O=C(O)CCCc1ccc(N(CCCl)CCCl)cc1 [CHLORAMBUCIL]
pIC50 (HeLa [1]): 6.03 | pIC50 (MDA-MB-231 [2]): 6.28
